Source: PMC10975593 (ACS Omega, 2024)

Experiments:
SK-MEL-5 = assay: NCI 60-cell line screen; format: cell-based, human
In short: (§1)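 Test compounds were submitted to the National Cancer Institute and run under NCI's standard 60-cell-line protocols. Read-outs were taken from percent-growth versus log-concentration curves.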

SW-620 = assay: NCI 60-cell line screen; format: cell-based, human
In short: as §1

SK-OV-3 = assay: NCI 60-cell line screen; format: cell-based, human
In short: as §1

OVCAR-8 = assay: NCI 60-cell line screen; format: cell-based, human
In short: as §1

NCI 60 cell line panel = assay: NCI 60-cell line inhibition, range over panel; format: cell-based; details: Homo sapiens
NCI-H522 = assay: NCI 60-cell line screen; format: cell-based, human
MCF-7 = assay: NCI 60-cell line screen; format: cell-based, human
HT29 = assay: NCI 60-cell line screen; format: cell-based, human
Staphylococcus aureus = assay: Disc diffusion antimicrobial test; format: cell-based; details: Staphylococcus aureus, 24 h, read-out: zone of inhibition (diameter of inhibition)
In short: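 Disc diffusion on nutrient agar, test compound at 100 μg/mL with DMSO as solvent. Plates incubated at 37 °C for 24 h after inoculation, then zone of inhibition measured and compared with standards. Controls were DMSO, amoxicillin, ciprofloxacin and tetracycline.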

PC-3 = assay: NCI 60-cell line screen; format: cell-based, human
In short: as §1

UACC-62 = assay: NCI 60-cell line screen; format: cell-based, human
In short: as §1

A549/ATCC = assay: NCI 60-cell line screen; format: cell-based, human
MDA-MB-231/ATCC = assay: NCI 60-cell line screen; format: cell-based, human
786-0 = assay: NCI 60-cell line screen; format: cell-based, human
T-47D = assay: NCI 60-cell line screen; format: cell-based, human
In short: as §1

CCRF-CEM = assay: NCI 60-cell line screen; format: cell-based, human
IGROV1 = assay: NCI 60-cell line screen; format: cell-based, human
SF-295 = assay: NCI 60-cell line screen; format: cell-based, human
In short: as §1

MDA-MB-435 = assay: NCI 60-cell line screen; format: cell-based, human
HS 578T = assay: NCI 60-cell line screen; format: cell-based, human
SF-539 = assay: NCI 60-cell line screen; format: cell-based, human
In short: as §1

NCI/ADR-RES = assay: NCI 60-cell line screen; format: cell-based, human
COLO 205 = assay: NCI 60-cell line screen; format: cell-based, human
Fibro cell line = assay: % inhibition on normal cell line; format: cell-based
HCC-2998 = assay: NCI 60-cell line screen; format: cell-based, human
CAKI-1 = assay: NCI 60-cell line screen; format: cell-based, human

Compound: O=C(CN1CCN(CC(=O)Nc2nc3ccccc3s2)CC1)Nc1ccc([N+](=O)[O-])cc1 [OMS14, N-(benzo[d]thiazol-2-yl)-2-(4-(2-((4-nitrophenyl)amino)-2-oxoethyl)piperazin-1-yl)acetamide]
- GI50 (SK-MEL-5; Homo sapiens, SK-MEL-5): 1.7 µM
- IC50 (SK-MEL-5; Homo sapiens, SK-MEL-5): 3.2 µM
- CC50 (SK-MEL-5; Homo sapiens, SK-MEL-5, read-out: LC50): 6.3 µM
- TGI (SK-MEL-5; SK-MEL-5, melanoma): 3.3 µM
- GI50 (SW-620; Homo sapiens, SW-620): 0.8 µM
- IC50 (SW-620; Homo sapiens, SW-620): 1.1 µM
- CC50 (SW-620; Homo sapiens, SW-620, read-out: LC50): 87.1 µM
- TGI (SW-620; SW-620, colon cancer): 5.9 µM
- GI50 (SK-OV-3; Homo sapiens, SK-OV-3): 2.2 µM
- IC50 (SK-OV-3; Homo sapiens, SK-OV-3): 6.6 µM
- CC50 (SK-OV-3; Homo sapiens, SK-OV-3, read-out: LC50): > 100 µM
- TGI (SK-OV-3; SK-OV-3, ovarian cancer): 8.1 µM
- GI50 (OVCAR-8; Homo sapiens, OVCAR-8): 1.4 µM
- IC50 (OVCAR-8; Homo sapiens, OVCAR-8): 2.4 µM
- CC50 (OVCAR-8; Homo sapiens, OVCAR-8, read-out: LC50): > 100 µM
- TGI (OVCAR-8; OVCAR-8, ovarian cancer): 4.3 µM
- GI50 (NCI 60 cell line panel; read-out: GI50, range over cell lines): 0.66 to 3.02 µM
- IC50 (NCI 60 cell line panel; read-out: IC50, range over cell lines): 0.81 to 9.1 µM
- GI50 (NCI-H522; Homo sapiens, NCI-H522): 1.5 µM
- IC50 (NCI-H522; Homo sapiens, NCI-H522): 3 µM
- CC50 (NCI-H522; Homo sapiens, NCI-H522, read-out: LC50): 6.5 µM
- TGI (NCI-H522; NCI-H522, non-small cell lung cancer): 3.2 µM
- GI50 (MCF-7; Homo sapiens, MCF7): 2.8 µM
- IC50 (MCF-7; Homo sapiens, MCF7): 4.1 µM
- CC50 (MCF-7; Homo sapiens, MCF7, read-out: LC50): 61.7 µM
- TGI (MCF-7; MCF-7, breast cancer): 7.8 µM
- TGI (HT29; HT29, colon cancer): 3.6 µM
- GI50 (HT29; Homo sapiens, HT-29): 1.3 µM
- IC50 (HT29; Homo sapiens, HT-29): 2.1 µM
- CC50 (HT29; Homo sapiens, HT-29, read-out: LC50): 10.2 µM
- zone of inhibition at 100 µg/mL (Staphylococcus aureus): 15 mm
- GI50 (PC-3; Homo sapiens, PC-3): 3 µM
- IC50 (PC-3; Homo sapiens, PC-3): 4.4 µM
- CC50 (PC-3; Homo sapiens, PC-3, read-out: LC50): > 100 µM
- TGI (PC-3; PC-3, prostate cancer): 20.9 µM
- GI50 (UACC-62; Homo sapiens, UACC-62): 1.7 µM
- IC50 (UACC-62; Homo sapiens, UACC-62): 3.1 µM
- CC50 (UACC-62; Homo sapiens, UACC-62, read-out: LC50): 6.9 µM
- TGI (UACC-62; UACC-62, melanoma): 3.5 µM
- TGI (A549/ATCC; A549/ATCC, non-small cell lung cancer): 4.6 µM
- GI50 (A549/ATCC; Homo sapiens, A549): 1.9 µM
- IC50 (A549/ATCC; Homo sapiens, A549): 3.2 µM
- CC50 (A549/ATCC; Homo sapiens, A549, read-out: LC50): > 100 µM
- GI50 (MDA-MB-231/ATCC; Homo sapiens, MDA-MB-231): 1.9 µM
- IC50 (MDA-MB-231/ATCC; Homo sapiens, MDA-MB-231): 3.9 µM
- CC50 (MDA-MB-231/ATCC; Homo sapiens, MDA-MB-231, read-out: LC50): 18.2 µM
- TGI (MDA-MB-231/ATCC; MDA-MB-231/ATCC, breast cancer): 4.7 µM
- TGI (786-0; 786-0, renal cancer): 11.5 µM
- GI50 (786-0; Homo sapiens, 786-0): 2.1 µM
- IC50 (786-0; Homo sapiens, 786-0): 3.3 µM
- CC50 (786-0; Homo sapiens, 786-0, read-out: LC50): 43.7 µM
- GI50 (T-47D; Homo sapiens, T47D): 2.2 µM
- IC50 (T-47D; Homo sapiens, T47D): 5.6 µM
- CC50 (T-47D; Homo sapiens, T47D, read-out: LC50): > 100 µM
- TGI (T-47D; T-47D, breast cancer): 5.8 µM
- GI50 (CCRF-CEM; Homo sapiens): 2.5 µM
- IC50 (CCRF-CEM; Homo sapiens): 4 µM
- CC50 (CCRF-CEM; Homo sapiens, read-out: LC50): > 100 µM
- TGI (CCRF-CEM; leukemia): 17.4 µM
- GI50 (IGROV1; Homo sapiens, IGROV-1): 1.9 µM
- IC50 (IGROV1; Homo sapiens, IGROV-1): 3.3 µM
- CC50 (IGROV1; Homo sapiens, IGROV-1, read-out: LC50): 47.9 µM
- TGI (IGROV1; IGROV1, ovarian cancer): 4.6 µM
- GI50 (SF-295; Homo sapiens, SF-295): 2.2 µM
- IC50 (SF-295; Homo sapiens, SF-295): 3.7 µM
- CC50 (SF-295; Homo sapiens, SF-295, read-out: LC50): 28.8 µM
- TGI (SF-295; SF-295, CNS cancer): 7.1 µM
- GI50 (MDA-MB-435; Homo sapiens, MDA-MB-435): 1.8 µM
- IC50 (MDA-MB-435; Homo sapiens, MDA-MB-435): 3 µM
- CC50 (MDA-MB-435; Homo sapiens, MDA-MB-435, read-out: LC50): 15.1 µM
- TGI (MDA-MB-435; MDA-MB-435, melanoma): 4.6 µM
- TGI (HS 578T; HS 578T, breast cancer): 8.5 µM
- GI50 (HS 578T; Homo sapiens, Hs-578T): 2.4 µM
- IC50 (HS 578T; Homo sapiens, Hs-578T): 8.9 µM
- CC50 (HS 578T; Homo sapiens, Hs-578T, read-out: LC50): > 100 µM
- GI50 (SF-539; Homo sapiens, SF-539): 2 µM
- IC50 (SF-539; Homo sapiens, SF-539): 4.3 µM
- CC50 (SF-539; Homo sapiens, SF-539, read-out: LC50): 20 µM
- TGI (SF-539; SF-539, CNS cancer): 5.5 µM
- GI50 (NCI/ADR-RES; Homo sapiens): 1.3 µM
- IC50 (NCI/ADR-RES; Homo sapiens): 2.4 µM
- CC50 (NCI/ADR-RES; Homo sapiens, read-out: LC50): 7.8 µM
- TGI (NCI/ADR-RES; ovarian cancer): 3.2 µM
- TGI (COLO 205; COLO 205, colon cancer): 2.2 µM
- GI50 (COLO 205; Homo sapiens, COLO 205): 1 µM
- IC50 (COLO 205; Homo sapiens, COLO 205): 1.7 µM
- CC50 (COLO 205; Homo sapiens, COLO 205, read-out: LC50): 5 µM
- inhibition at 10 µM (Fibro cell line; read-out: %inhibition at 10 μM): 49.4%
- inhibition at 100 µM (Fibro cell line; read-out: %inhibition at 100 μM): 70.5%
- TGI (HCC-2998; HCC-2998, colon cancer): 3.9 µM
- GI50 (HCC-2998; Homo sapiens, HCC 2998): 1.7 µM
- IC50 (HCC-2998; Homo sapiens, HCC 2998): 3.1 µM
- CC50 (HCC-2998; Homo sapiens, HCC 2998, read-out: LC50): 8.9 µM
- TGI (CAKI-1; CAKI-1, renal cancer): 3.6 µM
- GI50 (CAKI-1; Homo sapiens, CAKI-1): 0.9 µM
- IC50 (CAKI-1; Homo sapiens, CAKI-1): 2 µM
- CC50 (CAKI-1; Homo sapiens, CAKI-1, read-out: LC50): 16.2 µM
